Reference: article PMC3991427 (Angewandte Chemie (International ed. in English), 2014)

Tested on: MCF-7 breast cancer cells
Assay type: cell-based
Conditions: broad compound screen at 10 μM, compared with (+)-21
In short: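 Single-concentration screen: each test compound at 10 μM, run in parallel against MCF-7 breast cancer cells and non-tumorigenic MCF-10A breast cells. The assay is proliferation-based, and the read-out is relative cell number after treatment, expressed as a percentage. Selectivity is judged by comparing the MCF-7 response with the MCF-10A response.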

| Compound | inhibition of cell proliferation / cell growth (in words) |
| --- | --- |
| c1ccsc1 [compound 28, thiophene] | did not inhibit cell growth |
| c1ccc2sccc2c1 [compound 29, benzothiophene] | did not inhibit cell growth |
